Assays:
[1] = Selectivity ratio of IC50 for CB1 receptor in Sprague-Dawley rat brain membranes to IC50 for human CB2 receptor; format: cell membranes; details: Membrane
Cannabinoid receptor 2 [2] = molecular target: T1, Cannabinoid receptor 2 (Homo sapiens, UniProt P34972); experiment: Displacement of [3H]CP-55940 from human CB2 receptor expressed in CHO cells after 1 hr by liquid scintillation spectrophotometry; format: cell-based
Cannabinoid receptor 1 [3] = molecular target: Cannabinoid receptor 1 (Rattus norvegicus, UniProt P20272); experiment: Displacement of [3H]CP-55940 from CB1 receptor in Sprague-Dawley rat brain membranes after 1 hr by liquid scintillation spectrophotometry; format: cell membranes, Membrane
Sequence of Cannabinoid receptor 1 (Rattus norvegicus, UniProt P20272) (P20272 whole entry): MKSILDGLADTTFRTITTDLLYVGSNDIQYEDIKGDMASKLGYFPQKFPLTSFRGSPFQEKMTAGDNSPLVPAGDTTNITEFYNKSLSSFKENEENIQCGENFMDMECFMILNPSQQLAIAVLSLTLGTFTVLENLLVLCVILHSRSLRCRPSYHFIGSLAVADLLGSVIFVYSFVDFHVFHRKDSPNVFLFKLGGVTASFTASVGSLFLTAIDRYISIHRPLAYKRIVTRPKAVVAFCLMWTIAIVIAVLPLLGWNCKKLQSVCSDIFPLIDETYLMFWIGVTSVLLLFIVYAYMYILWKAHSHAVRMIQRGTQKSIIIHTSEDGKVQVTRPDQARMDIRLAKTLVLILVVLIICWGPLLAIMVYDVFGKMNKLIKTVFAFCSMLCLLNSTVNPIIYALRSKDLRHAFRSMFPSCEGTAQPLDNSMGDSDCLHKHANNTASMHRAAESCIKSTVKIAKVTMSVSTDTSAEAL
Summary of the method: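 Membranes from whole rat brain (CB1) or human CB2-expressing CHO cells (CB2) were incubated 1 hr at 30°C with 1 nM [3H]CP-55,940 and six competitor concentrations (0.1 nM–10 μM). Buffer contained 5 mg/ml BSA, ethanol ≤0.4%. Nonspecific binding was defined with 1 μM CP-55,940. Separation on polyethyleneimine-treated GF/B filters, then scintillation counting. IC50 from log-linear regression, Ki via Cheng-Prusoff; triplicate, 3–6 repeats.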

Cannabinoid receptor 1 [4] = molecular target: Cannabinoid receptor 1 (Homo sapiens, UniProt P21554); experiment: Binding affinity to CB1 receptor
Sequence of Cannabinoid receptor 1 (Homo sapiens, UniProt P21554) (P21554 whole entry): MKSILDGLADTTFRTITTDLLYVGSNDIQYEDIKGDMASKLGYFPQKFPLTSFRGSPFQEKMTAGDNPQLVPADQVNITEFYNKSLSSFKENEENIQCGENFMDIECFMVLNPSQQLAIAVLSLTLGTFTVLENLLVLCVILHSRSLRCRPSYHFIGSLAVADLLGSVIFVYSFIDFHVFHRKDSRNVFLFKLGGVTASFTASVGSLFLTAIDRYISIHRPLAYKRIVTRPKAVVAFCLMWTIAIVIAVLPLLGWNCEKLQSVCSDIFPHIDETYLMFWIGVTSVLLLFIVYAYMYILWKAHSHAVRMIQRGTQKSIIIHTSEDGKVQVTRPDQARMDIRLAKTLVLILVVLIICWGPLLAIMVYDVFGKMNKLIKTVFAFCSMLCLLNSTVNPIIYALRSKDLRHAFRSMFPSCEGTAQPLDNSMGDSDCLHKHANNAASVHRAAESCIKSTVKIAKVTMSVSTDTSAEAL

Cannabinoid receptor 2 [5] = molecular target: T1, Cannabinoid receptor 2; experiment: Binding affinity to CB2 receptor
Cannabinoid receptor 2 [6] = molecular target: T1, Cannabinoid receptor 2; experiment: Agonist activity at human CB2 receptor expressed in CHO cells assessed as stimulation of [35S]GTPgammaS binding after 1.5 hrs by liquid scintillation spectrophotometry; format: functional, cell-based
Summary of the method: (§1)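 Membranes from CB2-CHO cells grown in DMEM/Ham F-12 with G418 and 5% fetal calf serum. Reactions used 10 μg membrane protein with 10 μM GDP, 0.1 nM radiolabelled GTPγS, 1 mg/mL BSA and varied drug concentrations in NaCl/EGTA Tris buffer pH 7.4, for 1.5 hr at 30°C. Nonspecific binding (unlabeled GTPγS) subtracted; filtration, scintillation counting. Nonlinear regression; Emax relative to 3 μM CP-55,940; mean ± SEM, ≥3 experiments in triplicate.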

Cannabinoid receptor 2 [7] = molecular target: T1, Cannabinoid receptor 2; experiment: Agonist activity at human CB2 receptor expressed in CHO cells assessed as stimulation of [35S]GTPgammaS binding after 1.5 hrs by liquid scintillation spectrophotometry relative to CP-55940; format: functional, cell-based; summary of the method: as §1

T1 sequence (P34972 whole entry): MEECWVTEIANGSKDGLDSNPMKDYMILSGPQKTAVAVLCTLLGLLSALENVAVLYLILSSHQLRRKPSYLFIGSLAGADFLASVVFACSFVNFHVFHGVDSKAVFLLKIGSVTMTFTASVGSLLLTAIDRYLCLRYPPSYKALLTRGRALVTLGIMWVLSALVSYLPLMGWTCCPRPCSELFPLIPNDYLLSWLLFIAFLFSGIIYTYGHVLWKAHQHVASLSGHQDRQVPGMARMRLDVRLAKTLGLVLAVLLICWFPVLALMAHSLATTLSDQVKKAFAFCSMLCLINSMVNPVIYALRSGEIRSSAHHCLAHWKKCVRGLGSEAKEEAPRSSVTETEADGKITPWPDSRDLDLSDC

SMILES | Ratio Ki [1] | Ki (Cannabinoid receptor 2 [2]) [nM] | Ki (Cannabinoid receptor 1 [3]) [nM] | Ki (Cannabinoid receptor 1 [4]) [nM] | Ki (Cannabinoid receptor 2 [5]) [nM] | EC50 (Cannabinoid receptor 2 [6]) [nM] | Emax (Cannabinoid receptor 2 [7]) [%]
CCCCC(C)(C)c1cc(Br)c2c(c1)OC(C)(C)[C@@H]1CC=C(C)C[C@@H]21 | 16 | 71 | 1140 | – | – | – | –
CCCCCCC(C)(C)c1ccc2c(c1)OC(C)(C)[C@@H]1CC=C(C)C[C@@H]21 | – | – | – | 23 | 2.9 | – | –
CCCC(C)(C)c1cc(Br)c2c(c1)OC(C)(C)[C@@H]1CC=C(C)C[C@@H]21 | 38 | 265 | > 10000 | – | – | – | –
CCCCCCC(C)(C)c1ccc2c(c1)OC(C)(C)[C@@H]1CC=C(CO)C[C@@H]21 | – | – | – | 1.2 | 0.032 | – | –
CCCCCC(C)(C)c1cc(Br)c2c(c1)OC(C)(C)[C@@H]1CC=C(C)C[C@@H]21 | 52 | 28 | 1440 | – | – | 28.6 | 92.3
CCCCCc1cc(Br)c2c(c1)OC(C)(C)[C@@H]1CC=C(C)C[C@@H]21 | 18 | 555 | > 10000 | – | – | – | –
CCCCCCC(C)(C)c1cc(Br)c2c(c1)OC(C)(C)[C@@H]1CC=C(C)C[C@@H]21 | 27 | 34 | 562 | – | – | 15 | 91
CCCC(C)(C)c1ccc2c(c1)OC(C)(C)[C@@H]1CC=C(C)C[C@@H]21 | 294 | – | 677 | – | – | 4 | 112

From ChEMBL document CHEMBL1275360, “1-Bromo-3-(1',1'-dimethylalkyl)-1-deoxy-Δ(8)-tetrahydrocannabinols: New selective ligands for the cannabinoid CB(2) receptor” (Bioorg Med Chem, 2010)
